Measured values published in ChEMBL document CHEMBL4699495, “Synthesis and biological evaluation of 5'-C-methyl nucleotide prodrugs for treating HCV infections” (Bioorg Med Chem Lett, 2020).
pEC50: −log10 of the molar value.

Assays:
Hepatitis C virus = experiment: Antiviral activity against HCV subtype 1b infected in human HuH-7-Luc/Neo-ET cells by luciferase replicon-reporter gene assay; assay type: functional, organism-based, Hepacivirus hominis
In short: (§1)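 HCV genotype 1b subgenomic replicon carried in Huh-7 Luc/Neo ET cells. Antiviral EC50 and cytotoxic TC50 were both determined in these cells. Each value is the average of triplicate experiments.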

[1] = Therapeutic index, ratio of TC50 for human HuH-7-Luc/Neo-ET cells to EC50 for HCV infected in human HuH7-Luc/Neo-ET cells; assay type: toxicity
In short: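 Therapeutic index calculated as TC50/EC50. Both values came from Huh-7 Luc/Neo ET cells bearing an HCV genotype 1b replicon, and each was averaged from triplicate experiments.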

[2] = Cytotoxicity against human HuH-7-Luc/Neo-ET cells; assay type: cell-based; settings: read-out: TC50 (the source's name); in short: as §1

Row | SMILES | pEC50 (Hepatitis C virus) | selectivity ratio [1] | CC50 [2] [µM]
1 | CC(C)OC(=O)[C@H](C)N[P@](=O)(OC[C@H]1O[C@@H](n2ccc(=O)[nH]c2=O)[C@](C)(O)[C@@H]1O)Oc1ccccc1 | 7.52 | 2780 | 85.6
2 | CCCCCCCCCC(=O)Oc1ccc(COP(=O)(OCc2ccc(OC(=O)CCCCCCCCC)cc2)OP(=O)([O-])O[C@@H](C)[C@H]2O[C@@H](n3ccc(=O)[nH]c3=O)[C@](C)(O)[C@@H]2O)cc1.CCCC[N+](CCCC)(CCCC)CCCC | 4.60 | 3.29 | > 83.2
3 | CCCCCCCCCC(=O)Oc1ccc(COP(=O)(OCc2ccc(OC(=O)CCCCCCCCC)cc2)OP(=O)([O-])O[C@H](C)[C@H]2O[C@@H](n3ccc(=O)[nH]c3=O)[C@](C)(O)[C@@H]2O)cc1.CCCC[N+](CCCC)(CCCC)CCCC | 5.59 | > 38.5 | > 100
4 | CC(C)OC(=O)[C@H](C)N[P@@](=O)(Oc1ccccc1)O[C@H](C)[C@H]1O[C@@H](n2ccc(=O)[nH]c2=O)[C@](C)(O)[C@@H]1O | 5.83 | > 67.1 | > 100
5 | CC(C)OC(=O)[C@H](C)N[P@@](=O)(Oc1ccccc1)O[C@@H](C)[C@H]1O[C@@H](n2ccc(=O)[nH]c2=O)[C@](C)(O)[C@@H]1O | 5.11 | > 12.9 | > 100
6 | CCCCCCCCCC(=O)Oc1ccc(COP(=O)(OCc2ccc(OC(=O)CCCCCCCCC)cc2)OP(=O)([O-])OC[C@H]2O[C@@H](n3ccc(=O)[nH]c3=O)[C@](C)(O)[C@@H]2O)cc1.CCCC[N+](CCCC)(CCCC)CCCC | 7.40 | > 2590 | > 100
7 | CC(C)OC(=O)[C@H](C)N[P@](=O)(OC[C@H]1O[C@@H](n2ccc(=O)[nH]c2=O)[C@](C)(F)[C@@H]1O)Oc1ccccc1 [SOFOSBUVIR] | 7.52 | > 29.2 | > 1
